Laboratory results taken from ChEMBL document CHEMBL1147591, “A novel class of apical sodium-dependent bile acid transporter inhibitors: the amphiphilic 4-oxo-1-phenyl-1,4-dihydroquinoline derivatives” (Bioorg Med Chem Lett, 2004).

Tests used:
[1] = system: Cricetinae gen. sp.; assay: Evaluated for total serum cholesterol in hamster at a dose of 1.0 mg/kg; format: functional, Cricetulus griseus
Summary of the method: (§1)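 Chow-fed male Syrian golden hamsters dosed orally by gavage in 0.5% carboxymethylcellulose vehicle once daily in the evening for 14 consecutive days at 0.3, 1, 3, 10, 30 or 100 mg/kg/day. Chow and water were given freely and animals weighed daily. They were sacrificed the morning after the 14th dose. Serum was assayed for triglycerides, total cholesterol and lipoprotein cholesterol (VLDL+LDL, HDL).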

[2] = system: Cricetinae gen. sp.; assay: Evaluated for total non HDL- cholesterol in hamster at a dose of 3.0 mg/kg; format: functional; summary of the method: as §1
[3] = Ratio between total non HDL-cholesterol and HDL-cholesterol in hamster at a dose of 100.0 mg/kg; format: functional
Summary of the method: (§2)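 Chow-fed male Syrian golden hamsters were dosed by oral gavage in 0.5% carboxymethylcellulose each evening for 14 consecutive days, with free access to chow and water. Animals were weighed daily and killed the morning after the 14th dose. Serum lipoprotein cholesterol profiles were measured, and the ratio of non-HDL (VLDL plus LDL) cholesterol to HDL-cholesterol was calculated.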

[4] = system: Cricetinae gen. sp.; assay: Evaluated for total triglycerides in hamster at a dose of 0.3 mg/kg; format: functional, Cricetulus griseus; summary of the method: as §1
[5] = system: Cricetinae gen. sp.; assay: Evaluated for total serum cholesterol in hamster at a dose of 0.3 mg/kg; format: functional; summary of the method: as §1
[6] = Ratio between total non HDL-cholesterol and HDL-cholesterol in hamster at a dose of 3.0 mg/kg; format: functional; summary of the method: as §2
[7] = Ratio between total non HDL-cholesterol and HDL-cholesterol in hamster at a dose of 1.0 mg/kg; format: functional; summary of the method: as §2
[8] = system: Cricetinae gen. sp.; assay: Evaluated for total triglycerides in hamster at a dose of 10.0 mg/kg; format: functional, Cricetulus griseus; summary of the method: as §1
[9] = system: Cricetinae gen. sp.; assay: Evaluated for total non HDL- cholesterol in hamster at a dose of 100.0 mg/kg; format: functional; summary of the method: as §1
[10] = system: Cricetinae gen. sp.; assay: Evaluated for total serum cholesterol in hamster at a dose of 30.0 mg/kg; format: functional; summary of the method: as §1
[11] = system: Cricetinae gen. sp.; assay: Evaluated for total HDL-cholesterol in hamster at a dose of 100.0 mg/kg; format: functional; summary of the method: as §1
[12] = system: Cricetinae gen. sp.; assay: Evaluated for total triglycerides in hamster at a dose of 30.0 mg/kg; format: functional, Cricetulus griseus; summary of the method: as §1
[13] = system: Cricetinae gen. sp.; assay: Evaluated for total non HDL- cholesterol in hamster at a dose of 1.0 mg/kg; format: functional; summary of the method: as §1
[14] = system: Cricetinae gen. sp.; assay: Evaluated for total non HDL- cholesterol in hamster at a dose of 30.0 mg/kg; format: functional; summary of the method: as §1
[15] = system: Mesocricetus auratus; assay: Evaluated for total non HDL- cholesterol in hamster at a dose of 10.0 mg/kg
[16] = Ratio between total non HDL-cholesterol and HDL-cholesterol in hamster at a dose of 0.3 mg/kg; format: functional; summary of the method: as §2
[17] = Ratio between total non HDL-cholesterol and HDL-cholesterol in hamster at a dose of 30.0 mg/kg; format: functional; summary of the method: as §2
[18] = system: Cricetinae gen. sp.; assay: Evaluated for total serum cholesterol in hamster at a dose of 3.0 mg/kg; format: functional, Cricetulus griseus; summary of the method: as §1
[19] = system: Ileal sodium/bile acid cotransporter (hamster); assay: Inhibition of ASBT as [3H]taurocholate uptake in hamster ileal ring at 30 ug/mL; conditions: Syrian hamster
[20] = system: Mesocricetus auratus; assay: Evaluated for total triglycerides in hamster at a dose of 100.0 mg/kg
[21] = system: Cricetinae gen. sp.; assay: Evaluated for total triglycerides in hamster at a dose of 1.0 mg/kg; format: functional, Cricetulus griseus; summary of the method: as §1
[22] = system: Cricetinae gen. sp.; assay: Evaluated for total HDL-cholesterol in hamster at a dose of 10.0 mg/kg; format: functional; summary of the method: as §1
[23] = system: Cricetinae gen. sp.; assay: Evaluated for total serum cholesterol in hamster at a dose of 100.0 mg/kg; format: functional, Cricetulus griseus; summary of the method: as §1
[24] = system: Cricetinae gen. sp.; assay: Evaluated for total HDL-cholesterol in hamster at a dose of 1.0 mg/kg; format: functional; summary of the method: as §1
[25] = system: Cricetinae gen. sp.; assay: Evaluated for total HDL-cholesterol in hamster at a dose of 30.0 mg/kg; format: functional; summary of the method: as §1
[26] = system: Cricetinae gen. sp.; assay: Evaluated for total non HDL- cholesterol in hamster at a dose of 0.3 mg/kg; format: functional; summary of the method: as §1
[27] = Ratio between total non HDL-cholesterol and HDL-cholesterol in hamster at a dose of 10.0 mg/kg; format: functional; summary of the method: as §2
[28] = system: Cricetinae gen. sp.; assay: Evaluated for total triglycerides in hamster at a dose of 3.0 mg/kg; format: functional, Cricetulus griseus; summary of the method: as §1
[29] = system: Cricetinae gen. sp.; assay: Evaluated for total HDL-cholesterol in hamster at a dose of 0.3 mg/kg; format: functional; summary of the method: as §1
[30] = system: Cricetinae gen. sp.; assay: Evaluated for total HDL-cholesterol in hamster at a dose of 3.0 mg/kg; format: functional; summary of the method: as §1
[31] = system: Cricetinae gen. sp.; assay: Evaluated for total serum cholesterol in hamster at a dose of 10.0 mg/kg; format: functional, Cricetulus griseus; summary of the method: as §1

CCN(C(=O)c1cn(-c2cc(OC)cc(OC)c2)c2cc(OCCCCCCC[N+]34CCN(CC3)CC4)ccc2c1=O)c1cc(F)cc(F)c1.[Br-]
TC [1]: 166.9 mg/dL
Non-HDL-C [2]: 94.1 mg/dL
Ratio [3]: 0.9
TG [4]: 142.7 mg/dL
TC [5]: 157.4 mg/dL
Ratio [6]: 1.2
Ratio [7]: 1.1
TG [8]: 217.6 mg/dL
Non-HDL-C [9]: 57 mg/dL
TC [10]: 142.8 mg/dL
HDL-C [11]: 61.9 mg/dL
TG [12]: 235 mg/dL
Non-HDL-C [13]: 85.2 mg/dL
Non-HDL-C [14]: 78.9 mg/dL
Non-HDL-C [15]: 74.3 mg/dL
Ratio [16]: 0.9
Ratio [17]: 1.3
TC [18]: 174.3 mg/dL
inhibition at 30 µg/mL [19]: 100%
TG [20]: 217.7 mg/dL
TG [21]: 249.3 mg/dL
HDL-C [22]: 69.8 mg/dL
TC [23]: 118.9 mg/dL
HDL-C [24]: 81.7 mg/dL
HDL-C [25]: 63.9 mg/dL
Non-HDL-C [26]: 75.7 mg/dL
Ratio [27]: 1.1
TG [28]: 270.8 mg/dL
HDL-C [29]: 81.8 mg/dL
HDL-C [30]: 80.2 mg/dL
TC [31]: 144.1 mg/dL

CCN(C(=O)c1cn(-c2ccc(OC)cc2)c2cc(OC)ccc2c1=O)c1cc(F)cc(F)c1
inhibition at 30 µg/mL [19]: 64%

CCN(C(=O)c1cn(-c2cc(OC)cc(OC)c2)c2cc(OCc3ccc(C[N+]45CCN(CC4)CC5)cc3)ccc2c1=O)c1cc(F)cc(F)c1
inhibition at 30 µg/mL [19]: 71%

CCN(C(=O)c1cn(-c2cc(OC)cc(OCc3ccc(C[N+]45CCN(CC4)CC5)cc3)c2)c2cc(OC)ccc2c1=O)c1cc(F)cc(F)c1
inhibition at 30 µg/mL [19]: 71%

CCN(C(=O)c1cn(-c2cc(OC)cc(OCCCCCCC[N+]34CCN(CC3)CC4)c2)c2cc(OC)ccc2c1=O)c1cc(F)cc(F)c1
inhibition at 30 µg/mL [19]: 86%

CCN(C(=O)c1cn(-c2ccc(OCc3ccc(C[N+]45CCN(CC4)CC5)cc3)cc2)c2cc(OC)ccc2c1=O)c1cc(F)cc(F)c1
inhibition at 30 µg/mL [19]: 41%

CCN(C(=O)c1cn(-c2cc(OC)cc(OCCCCCC[N+]34CCN(CC3)CC4)c2)c2cc(OC)ccc2c1=O)c1cc(F)cc(F)c1
inhibition at 30 µg/mL [19]: 83%

CCN(C(=O)c1cn(-c2cc(OC)cc(OC)c2)c2cc(OCCCCCCCC[N+]34CCN(CC3)CC4)ccc2c1=O)c1cc(F)cc(F)c1
inhibition at 30 µg/mL [19]: 94%

CCN(C(=O)c1cn(-c2cc(OC)cc(OC)c2)c2cc(OCCCCCC[N+]34CCN(CC3)CC4)ccc2c1=O)c1cc(F)cc(F)c1
inhibition at 30 µg/mL [19]: 88%

CCN(C(=O)c1cn(-c2cc(OC)cc(OC)c2)c2cc(OC)ccc2c1=O)c1cc(F)cc(F)c1
inhibition at 30 µg/mL [19]: 64%

CCN(C(=O)c1cn(-c2cc(OC)cc(OC)c2)c2cc(OCCCCC[N+]34CCN(CC3)CC4)ccc2c1=O)c1cc(F)cc(F)c1
inhibition at 30 µg/mL [19]: 67%

CCN(C(=O)c1cn(-c2cc(OC)cc(OC)c2)c2cc(OCCCC[N+]34CCN(CC3)CC4)ccc2c1=O)c1cc(F)cc(F)c1
inhibition at 30 µg/mL [19]: 24%

CCN(C(=O)c1cn(-c2cc(OC)cc(OCCCCCCCC[N+]34CCN(CC3)CC4)c2)c2cc(OC)ccc2c1=O)c1cc(F)cc(F)c1
inhibition at 30 µg/mL [19]: 83%
